Shown are actives, neighbours in structure and some others; about 2% of the full set was active somewhere.
TRPML3 agonist: agonists of human TRPML3 channel. activation, % at 3 µM. 220,000 compounds, 0.29% hits. HEK293 TRPML3-YFP, Fluo-8 calcium fluorescence; 100% = the carbachol control signal;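 active means activation above its plate's cutoff, the mean activation of the plate's test wells plus 3 SD, cut at about 12% in these data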;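 further: 0% = DMSO only wells and 100% = carbachol wells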
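Test system: TRPML3-YFP stable HEK293 cells. Doses: single point at 3 µM. Incubation: dye loading 1 h 37 °C then 30 min ambient, 125 s read. Signal: Fluo-8 calcium dye fluorescence, ex 470-495, em 515-575 nm. Measure: percent activation from peak-to-basal fluorescence ratio, scaled between DMSO and carbachol.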
GPR7 antag: blocks human GPR7 receptor signaling | P48145 | GPR7-expressing cells, fluorescence antagonist assay | inhibition, % at 4.4 µM | 290,000 compounds, 1.1% hits; in the data active means inhibition above about 16%, passing the limit was not always enough;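 further: cells stimulated with the agonist NPW; 0% = agonist with vehicle and 100% = vehicle without agonist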
Target sequence (P48145 whole entry, looked up): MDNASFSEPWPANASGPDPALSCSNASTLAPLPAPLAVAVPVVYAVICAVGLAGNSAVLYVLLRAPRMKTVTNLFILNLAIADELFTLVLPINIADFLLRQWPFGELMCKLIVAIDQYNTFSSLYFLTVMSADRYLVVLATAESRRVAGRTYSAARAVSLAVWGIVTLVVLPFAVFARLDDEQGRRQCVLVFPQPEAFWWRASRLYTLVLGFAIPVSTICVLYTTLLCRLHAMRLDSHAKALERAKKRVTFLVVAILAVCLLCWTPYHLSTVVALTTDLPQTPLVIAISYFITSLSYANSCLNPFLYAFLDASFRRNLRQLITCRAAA
TRPN1 ag: agonists of zebrafish TRPN1 channel | 220,000 compounds, 0.18% hits | AID 1424 | activation, % at 3 µM | HEK293 zebrafish TRPN1-YFP, Fluo-8 calcium fluorescence; 100% = response to 87 µM carbachol;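 active means activation above its plate's cutoff, the mean activation of test wells on that plate plus 3 SD, cut at about 19% in these data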;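 further: 0% = DMSO alone and 100% = 87 µM carbachol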
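Material: zebrafish TRPN1-YFP in HEK293 cells; Doses: single test compound dose, 3 µM nominal, 0.3% DMSO; Timing: dye loading 1 h at 37 °C, then 30 min room temperature; Technique: intracellular calcium fluorescence with Fluo-8; Benchmarks: high carbachol 87 µM, low DMSO alone.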
CRFR2-BP antag: CRF-BP/CRF-R2 complex antagonism; HEK293 CRF-R2/CRF-BP, CRF-induced calcium fluorescence; inhibition, % at 11.8 µM; 350,000 compounds, 0.59% hits; AID 588475;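 active means inhibition of the ligand-induced calcium signal above about 50% at the single tested concentration, limit read from the data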
CRFR2-BP ag: CRF-BP/CRF-R2 complex agonism; activation, % at 13.2 µM; HEK293 CRF-R2/CRF-BP, calcium dye fluorescence (FLIPR); percent of saturating CRF peptide response; 350,000 compounds, 0.46% hits;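 active means activation of at least 50%, plus an integration ratio under a set limit after plate pattern correction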;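 further: plate controls were neutral control wells without compound for no effect and CRF at EC100 for full effect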
Starred values were filed as active, the others as inactive; nt = no result given; ! = a repeat was not active.

SMILES	TRPML3 agonist	GPR7 antag	TRPN1 ag	CRFR2-BP antag	CRFR2-BP ag
CCOC(=O)C1=NN(c2ccccc2)C2=NC(C)=C(C(=O)OC)C(c3cccs3)N12 (configuration not stated)	0.3	-11.3	-0.2	75.4*	1.6
CCc1c(C)nc(SCC(=O)N2CCN(c3ccccc3OC)CC2)[nH]c1=O	0.7	-7.5	0.5	57.6*	-4.7
O=C(Nc1nc2c(s1)CN(Cc1ccccc1)CC2)c1cccc(S(=O)(=O)N2CCc3ccccc32)c1	3.4	-11.8	10.9	-92.1	93.5*
C[C@@H]1CN([C@@H](C)CO)C(=O)CCCn2nncc2CO[C@H]1CN(C)C	nt	nt	nt	2.5	4.0
Cc1ccc(C)c(NC(=O)c2ccccc2NS(=O)(=O)c2cc([N+](=O)[O-])ccc2C)c1	17.9*	12.2	26.6*	77.9*	63.0*
Cc1ccc(NC(=O)CSc2nc3ccccc3c(=O)n2CCCN2CCCCC2)cc1Cl	1.5	25.2*	-2.9	-5.2	1.7
COc1ccc(-n2c(=O)cc(N3CCN(Cc4ccccc4)CC3)[nH]c2=O)cc1	1.1	17.9*	1.4	4.1	1.1
CCn1c(-c2ccc(-c3ccccc3)cc2)c[nH]c1=S	-0.9	-17.6	-1.8	-17.4	0.9
COc1ccc(Cl)cc1NS(=O)(=O)c1cccc(C(=O)NCCCN2CCCC2=O)c1	nt	-10.6	nt	7.1	3.4
Cc1cc(=O)n2nc(N3CCCC3C(=O)Nc3cccc(Cl)c3C)sc2n1 (configuration not stated)	nt	6.0	nt	-12.0	-2.1
CC(C)(C)NC(=O)CN(c1cccc([N+](=O)[O-])c1)S(=O)(=O)c1ccccc1	-0.1	-0.9	-1.6	12.7	-0.3
N#C/C(=C/c1ccc(-c2ccccc2)o1)c1nc(-c2cccs2)cs1	2.9	-4.6	3.6	-198.4	158.7*
COc1ccccc1CN(C)C(=O)COC(=O)c1c(C)noc1C	nt	nt	nt	2.7	-0.3
Cc1cc(C)n(C(=O)CCNC(=O)c2ccccc2Br)n1	0.6	-2.7	0.3	17.9	0.3
Cc1ccc(C(=O)/C=C/c2c[nH]c3ccccc23)cc1	0.2	-5.8	0.5	6.3	4.6
CCC(=O)N1CCN(c2ccc(Cl)cc2NC(=O)Cc2ccccc2)CC1	-1.4	16.7*	-1.8	9.6	0.3
COC(=O)c1ccc(N/C=C/C(=O)c2ccccc2)cc1	nt	-3.3	nt	-1.1	-0.4
CCOC(=O)c1ccc(S(=O)(=O)N2CCC(C(=O)NCC3COc4ccccc4O3)CC2)cc1 (configuration not stated)	nt	nt	nt	-1.8	-0.1
CC1CCN(C(=O)COC(=O)c2ccc([N+](=O)[O-])o2)CC1	nt	nt	nt	0.7	-1.1
Fc1ccc(Oc2ccnc(Cl)n2)c(Cl)c1	nt	nt	nt	52.7*	-1.1
O=C(C1CCCC1)N1CCCC(Nc2ccccc2)C1 (configuration not stated)	nt	7.4	nt	-0.3	-1.2
CCN1C(=O)C(NC(C)=O)c2cc(Br)ccc21 (configuration not stated)	-0.1	26.7	1.6	-3.4	1.3
COc1ccc(/C=N/S(=O)(=O)c2cccs2)cc1	0.3	-0.8	-0.2	-4.7	-0.2
O=C(OCC(=O)N1N=C(c2ccc(Cl)cc2)CC1c1ccco1)c1ccco1 (configuration not stated)	1.4	-17.5	0.6	-235.4	240.3*
CCn1c(=O)c2ccccc2n(CC(=O)NCCC2=CCCCC2)c1=O	nt	4.1	nt	10.8	0.5
SMILES	TRPML3 agonist	GPR7 antag	TRPN1 ag	CRFR2-BP antag	CRFR2-BP ag
Cc1[nH]c2ccccc2c1C(=O)CN1CCCCC1C (configuration not stated)	1.1	-3.1	1.9	19.2	74.4*
O=C(CN1CCN(S(=O)(=O)c2ccc(F)cc2)CC1)N1CCOCC1	nt	-7.1	nt	7.2	-0.3
COc1cc(/C=C/c2nc(N)nc(-c3ccccc3O)n2)cc(OC)c1OC	0.9	-4.0	1.0	4.7	2.5
CC(=O)Oc1ccc2c(c1)O/C(=C\c1ccncc1)C2=O	4.7	-10.8	7.7	-67.3	126.6*
COc1cccc(CNC(=O)CSCC(=O)Nc2ccc(C)cc2)c1	nt	nt	nt	2.7	4.3
O=c1nc(/C=C/c2ccc(-c3ccc(F)cc3)o2)cc(C(F)(F)F)[nH]1	1.7	-4.6	0.8	nt	nt
CCN(CC)C(=O)[C@H]1CC(CC(=O)NCCCn2ccnc2)C(=O)N2CCc3c([nH]c4ccccc34)[C@]12C (some centres not stated)	nt	nt	nt	-1.4	0.2
CCCCCc1nnc(NC(=O)c2ccc3nc[nH]c3c2)s1	nt	nt	nt	-19.2	0.0
S=C(NC1CCCCC1)N1CCOCCOCCN(C(=S)NC2CCCCC2)CCOCCOCC1	10.5	19.3	1.0	115.1*	2.7
CCC(OC(=O)c1nsc(Cl)c1Cl)C(=O)NCC1CCCO1 (configuration not stated)	nt	-1.2	nt	-1.3	-0.2
CN(C)S(=O)(=O)c1cccc(NC(=O)C2CCN(S(=O)(=O)c3cccs3)CC2)c1	nt	nt	nt	-21.6	36.4
CN(C)c1ccc(/C=C(/C#N)C(=O)Nc2nc3c(s2)CCN(Cc2ccccc2)C3)cc1	nt	nt	nt	-87.7	157.7*
CCn1c(SCc2cccc(F)c2)nnc1-c1cccnc1	-0.4	18.6*	-1.1	33.1	-3.0
COc1ccccc1C(=O)Cc1ccccc1	nt	nt	nt	-13.0	-2.9
O=C(CCOc1ccccc1)Nc1ccccc1	-0.1	-16.6	-0.4	25.2	-1.3
O/C=c1\ccc2cccc3nc(C(F)(F)F)nc1c23	nt	6.1	nt	-37.6	96.9*
COc1ccc(C(C)=O)cc1CC(=O)Nc1cccc(S(=O)(=O)N2CCOCC2)c1	nt	nt	nt	-4.3	0.7
O=c1cc(CSc2nnc(-c3cccs3)n2Cc2ccccc2)nc2sc3ccccc3n12	-0.8	29.7*	2.4	7.3	0.2
CNC(=O)OCN1C(=O)C2CC=CCC2C1=O (configuration not stated)	nt	nt	nt	1.0	-2.5
COc1ccc(NC(=O)/C(C#N)=C/c2ccc(Br)o2)cc1	-0.5	6.4	0.7	-17.9	0.9
CCOc1ccc(NC(=O)C2=NN(c3ccccc3)C(=O)CC2)cc1S(=O)(=O)N1CCCCC1	nt	nt	nt	-7.4	3.0
N#Cc1cccc(C(c2nnnn2C2CCCC2)N2CCCCCC2)c1 (configuration not stated)	-1.5	14.9	-2.1	53.2*	5.5
COc1ccc(C(C(=O)NC2CCCCC2)N(Cc2cccs2)C(=O)Cc2c[nH]c3ccccc23)cc1OC (configuration not stated)	-0.2	3.4	-0.7	52.5*	2.9
O=C(O)C1=C[C@@H](c2ccc(Br)cc2)C[C@@H](OCc2ccc(CO)cc2)O1	0.0	-8.3	0.7	75.8*	-1.1
Cc1cccc(C)c1NC(=O)C1(N2C(=O)CC2c2ccccc2)CCCCC1 (configuration not stated)	-1.1	18.4*	-3.0	-10.0	1.8
